In the RNAGym collection of RNA variant scans (doi:10.1126/science.aae0568):
This sample holds only a part of the variants without activity.

B1: tRNA (parent)
chain: GUUCCGUUGGCGUAAUGGUAACGCGUCUCCCUCCUAAGGAGAAGACUGCGGGUUCGAGUCCCGUACGGAACG

Variants of: B1
Assay: yeast fitness relative to wild type (ratio to wild type); higher = fitter; tRNA-Arg(CCU), competitive growth, 37 C, YPD
How it was run: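 Genotype frequency changes were the basis for Darwinian fitness relative to wild type. The frequencies came from 100-nucleotide paired-end sequencing of gene amplicons from the start population and each end population of pooled yeast strains with tRNA-Arg(CCU) gene variants at the native locus. Competition ran in YPD at 37°C for 24 hours in six replicates, genotypes needed ≥ 100 starting reads, and estimates < 0.5 were set to 0.5.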
GUUCCGUUGGCGUAAUGGUAACGCGUCUCCCUCCUGACGAGAAGACUGCGGCUUCGUGUCCCGUACGGAACG [A36G G38C G52C A57U] gave a yeast fitness of at most 0.5. For GUUCCGUUGGCGUAAUGGUAACGCGUCUCCCUCCUGAGGAGAAGACUGUGGGUUCGACUCCCGUACGGAACG [A36G C49U G58C], the yeast fitness was 0.655. Work on GUUCCGUUGGCGUAAUGGUAACGCGUCUCCCUCCUGAGGAGAAGACUGCGGGUUCGAGUCGCGUACGGACCG [A36G C61G A70C] yielded a yeast fitness of 0.661. GUUCCGUUGGCGUAAUGGUAACGCGUCUCCCUCCUGAGAAGAAGACAGCGGGUUCGAGUCCCGUACGCAACG [A36G G39A U47A G68C] showed a yeast fitness of at most 0.5. Work on GUUCCGUUGGCGUAAUGGUAACGCGUCUCCCUCCUGAGGAGAAGACUGCGGGUUCGAGUCCCGUAUGGAACG [A36G C66U] yielded a yeast fitness of 0.949. GUUCCGUUGGCGUAAUGGUAACGCGUCUCCCUCCUGAGGAGAAGACUGCGGGUUCGAGUCCCGUAAGGAACG [A36G C66A] showed a yeast fitness of 0.683. GUUCCGUUGGCGUAAUGGUAACGCGUCUCCCUCCUGAGGAGAAGACUGCGGGUUCGAGUCACGUACGGAACG [A36G C61A] showed a yeast fitness of 0.766. GUUCCGUUGGCGUAAUGGUAACGCGUCUCCCUCCUGAGGAGAAGACUGCGGGUUCGAGUCUCGUACGGAACG [A36G C61U] showed a yeast fitness of 0.891. GUUCCGUUGGCGUAAUGGUAACGCGUCUCCCUCCUGAGGAGAAGACUGCGGGUUCGAGUUUCGUACGGAACG [A36G C60U C61U] gave a yeast fitness of 0.625. GUUCCGUUGGCGUAAUGGUAACGCGUCUCCCUCCUGACGAGAAGACUGCGGCUUCGUGUCCCGUACGGUGCG [A36G G38C G52C A57U A69U A70G] showed a yeast fitness of at most 0.5. GUUCCGUUGGCGUAAUGGUAACGCGUCUCCCUCCUGAGGAGAAGACUGCGGGUUCGAGUACCGUACGGAGCG [A36G C60A A70G] showed a yeast fitness of at most 0.5. Variant GUUCCGUUGGCGUAAUGGUAACGCGUCUCCCUCCUGAGGAGAAGACUGUGGGUUCGAGUCCCGUAGGGAACG [A36G C49U C66G] has a yeast fitness of at most 0.5. With GUUCCGUUGGCGUAAUGGUAACGCGUCUCCCUCCUGACGAGAAGACUGCGGGUUCGAGUCCCGUACGGAACG [A36G G38C] the yeast fitness was 0.719. Work on GUUCCGUUGGCGUAAUGGUAACGCGUCUCCCUCCUGAGGAGAAGACUGCGGGUUCGAGUCCACUACGGAACG [A36G C62A G63C] yielded a yeast fitness of at most 0.5. In the case of GUUCCGUUGGCGUAAUGGUAACGCGUCUCCCUCCUGAGGAGAAGACUGCGGGUUUGAGUCCCGUACGGAACG [A36G C55U], the yeast fitness is reported as 0.743. With GUUCCGUUGGCGUAAUGGUAACGCGUCUCCCUCCUGAGGAGAAGACUGCGGGUUAGAGUCCCGUACGGUACG [A36G C55A A69U] the yeast fitness was 0.635. GUUCCGUUGGCGUAAUGGUAACGCGUCUCCCUCCUGAGGAGAAAAUUGCGGGUUCGAGUCCCGUACGGAACG [A36G G44A C46U] gave a yeast fitness of 0.992. Work on GUUCCGUUGGCGUAAUGGUAACGCGUCUCCCUCCUGAGGAGAAGACUGCGGGUUAGAGUCCCGUAAGGAACG [A36G C55A C66A] yielded a yeast fitness of at most 0.5. For GUUCCGUUGGCGUAAUGGUAACGCGUCUCCCUCCUGAGGAGAAGACUGCGGGUUCGAGUCUCGUACGGAUCG [A36G C61U A70U], the yeast fitness was 0.755. Work on GUUCCGUUGGCGUAAUGGUAACGCGUCUCCCUCCUGAGGAAAGGACUGCGGGUUCGAGUUCCGUACGGACCG [A36G G41A A43G C60U A70C] yielded a yeast fitness of at most 0.5. GUUCCGUUGGCGUAAUGGUAACGCGUCUCCCUCCUGAGGAGAAGACUGCGGGUUGGAGUCCCGUGCGGAACG [A36G C55G A65G] showed a yeast fitness of at most 0.5. In the case of GUUCCGUUGGCGUAAUGGUAACGCGUCUCCCUCCUGAGGAGAAGACUGCGGGUUCGAGUUCCGUACGGAUCG [A36G C60U A70U], the yeast fitness is reported as at most 0.5. In the case of GUUCCGUUGGCGUAAUGGUAACGCGUCUCCCUCCUGAGGACAAGACUGCGGGUUCGAGUCCCGUACGGAACG [A36G G41C], the yeast fitness is reported as 0.955. Work on GUUCCGUUGGCGUAAUGGUAACGCGUCUCCCUCCUGAGGAGAAGACUGCGGGUUCGAGUCUCGUAUGGAACG [A36G C61U C66U] yielded a yeast fitness of 0.543. In the case of GUUCCGUUGGCGUAAUGGUAACGCGUCUCCCUCCUGAGGAGAAGACUGCGGGUUAGAGUCCCGUACCGAACG [A36G C55A G67C], the yeast fitness is reported as at most 0.5. GUUCCGUUGGCGUAAUGGUAACGCGUCUCCCUCCUGAGAAGAAGACUGCGGGUUCGAGUCCCGUACGGAACG [A36G G39A] gave a yeast fitness of 0.954. Work on GUUCCGUUGGCGUAAUGGUAACGCGUCUCCCUCCUGAGCAGAAGACUGCGGGUUCGAGUCCCGUACGGAACG [A36G G39C] yielded a yeast fitness of 0.787. Variant GUUCCGUUGGCGUAAUGGUAACGCGUCUCCCUCCUGAGGAGAAUACUGCGGGUUCGAGUCCCGUACGGAACG [A36G G44U] has a yeast fitness of 0.711. With GUUCCGUUGGCGUAAUGGUAACGCGUCUCCCUCCUGAGGAGAACACUGCGGGUUCGAGUCCCGUACGGAACG [A36G G44C] the yeast fitness was 0.981. Work on GUUCCGUUGGCGUAAUGGUAACGCGUCUCCCUCCUGAGGAGAAGACUGCGGGUUAGAGUUCCGUACGGAACG [A36G C55A C60U] yielded a yeast fitness of at most 0.5. In the case of GUUCCGUUGGCGUAAUGGUAACGCGUCUCCCUCCUGAGGAGAAGACUGCGGGUUCGAGUGCCGUACGGAACG [A36G C60G], the yeast fitness is reported as 0.629. Variant GUUCCGUUGGCGUAAUGGUAACGCGUCUCCCUCCUGAGGAGAAGACUGCGGGUUCGAGUUCCGUACGGAACG [A36G C60U] has a yeast fitness of 0.793. With GUUCCGUUGGCGUAAUGGUAACGCGUCUCCCUCCUGAGGAGAAGACUACGGGGUCGAGUCCCGUACGGAACG [A36G G48A U53G] the yeast fitness was at most 0.5. Work on GUUCCGUUGGCGUAAUGGUAACGCGUCUCCCUCCUGAGGAGAAGACUGCGGGUUCGAGUAGCGUUCGGAACG [A36G C60A C61G A65U] yielded a yeast fitness of at most 0.5. GUUCCGUUGGCGUAAUGGUAACGCGUCUCCCUCCUGAGGAAAAGACUGCGGGUUCGAGUGCCGUGCGGAACG [A36G G41A C60G A65G] gave a yeast fitness of at most 0.5. GUUCCGUUGGCGUAAUGGUAACGCGUCUCCCUCCUGAGGAGAAGACUAGGGGUUCGAGACCCGUACGGAACG [A36G G48A C49G U59A] showed a yeast fitness of at most 0.5. Work on GUUCCGUUGGCGUAAUGGUAACGCGUCUCCCUCCUGAGGACAAGACUGCGGGUUCGAGUGCCGUACGGAACG [A36G G41C C60G] yielded a yeast fitness of 0.682. Work on GUUCCGUUGGCGUAAUGGUAACGCGUCUCCCUCCUGAGGAGAAGACUAGGGGUUCGAGUCCCGUACGGAACG [A36G G48A C49G] yielded a yeast fitness of 0.63.
